The source made the active and inactive calls. The calls are words filed in the database; no cut-off is given here.
Columns and labels:
RAW264.7 [1] = assay: Inhibition of MAPK/NFkappaB in ICR mouse RAW264.7 cells assessed as reduction in LPS-induced IL6 production at 10 uM pretreated for 0.5 hrs followed by LPS challenge and measured after 24 hrs by ELISA relative to piperlongumine; assay type: cell-based
RAW264.7 [2] = assay: Inhibition of MAPK/NFkappaB in ICR mouse RAW264.7 cells assessed as reduction in LPS-induced TNF-alpha production at 10 uM pretreated for 0.5 hrs followed by LPS challenge and measured after 24 hrs by ELISA relative to piperlongumine; assay type: cell-based
[3] = tested on: peritoneal macrophages (Mus musculus); assay: Inhibition of MAPK/NFkappaB in ICR mouse peritoneal macrophages assessed as reduction in LPS-induced IL6 production at 10 uM pretreated for 0.5 hrs followed by LPS challenge and measured after 24 hrs by ELISA relative to curcumin
RAW264.7 [4] = assay: Cytotoxicity against ICR mouse RAW264.7 cells assessed as effect on cell proliferation at 10 uM after 24 hrs by MTT assay; assay type: cell-based; conditions: raw264.7, 24 h
RAW264.7 [5] = assay: Inhibition of MAPK/NFkappaB in ICR mouse RAW264.7 cells assessed as reduction in LPS-induced TNF-alpha production at 10 uM pretreated for 0.5 hrs followed by LPS challenge and measured after 24 hrs by ELISA relative to curcumin; assay type: cell-based
RAW264.7 [6] = assay: Inhibition of MAPK/NFkappaB in ICR mouse RAW264.7 cells assessed as reduction in LPS-induced IL6 production at 10 uM pretreated for 0.5 hrs followed by LPS challenge and measured after 24 hrs by ELISA relative to control; assay type: cell-based
RAW264.7 [7] = assay: Inhibition of MAPK/NFkappaB in ICR mouse RAW264.7 cells assessed as reduction in LPS-induced TNFalpha production at 10 uM pretreated for 0.5 hrs followed by LPS challenge and measured after 24 hrs by ELISA relative to control; assay type: cell-based
[8] = target: Transcription factor p65 (Mus musculus) (UniProt Q04207); assay: Inhibition of LPS-induced NFkappaB p65 nuclear translocation in ICR mouse RAW264.7 cells preincubated for 0.5 hrs followed by LPS challenge and measured after 40 mins by DAPI staining-based immunofluorescence microscopic analysis; assay type: cell-based
Outline: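 RAW 264.7 cells were pretreated with compound for 0.5 h, then given LPS for 40 min (methods) or 45 min (legend). Cells were fixed with 4% paraformaldehyde and permeabilized in methanol. Anti-p65 (1:200) was applied overnight at 4 °C, then PE-conjugated secondary (1:200) for 2 h. Nuclei were stained with DAPI and cells viewed by fluorescence microscopy.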

RAW264.7 [9] = assay: Inhibition of NFkappaB/MAPK signaling in LPS-induced mouse RAW264.7 cells assessed as down regulation of IkappaB expression at 10 uM preincubated for 0.5 hrs followed by LPS-challenge and measured after 30 mins by immunoblotting analysis; assay type: cell-based
Outline: (§1)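 RAW 264.7 cells were pretreated with compound for 0.5 h and then stimulated with LPS for 30 min. Lysates were resolved on 10% or 12% SDS-PAGE and transferred to nitrocellulose. Membranes were blocked in TBS (pH 7.6) with 0.05% Tween 20 and 5% milk. Blots were probed for p-p38, p38, p-ERK, ERK, IκBα and GAPDH, detected with HRP secondaries and ECL.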

RAW264.7 [10] = assay: Inhibition of MAPK/NFkappaB in ICR mouse RAW264.7 cells assessed as reduction in LPS-induced TNFalpha production pretreated for 0.5 hrs followed by LPS challenge and measured after 24 hrs by ELISA; assay type: cell-based
[11] = Stability in pH 7.4 phosphate buffer assessed as compound decomposition measured up to 25 mins by UV-Vis spectroscopy; assay type: physicochemical; conditions: pH 7.4, 25 min
Outline: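 Compound stability was followed by recording UV-visible absorption spectra in phosphate buffer at pH 7.4.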

RAW264.7 [12] = assay: Inhibition of MAPK/NFkappaB in ICR mouse RAW264.7 cells assessed as reduction in LPS-induced IL6 production pretreated for 0.5 hrs followed by LPS challenge and measured after 24 hrs by ELISA; assay type: cell-based
RAW264.7 [13] = assay: Inhibition of LPS-induced ERK phosphorylation in ICR mouse RAW264.7 cells at 10 uM preincubated for 0.5 hrs followed by LPS challenge and measured after 30 mins by immunoblotting analysis; assay type: cell-based; outline: as §1
[14] = target: MAP kinase p38 (Mus musculus) (UniProt P47811+O08911+Q9WUI1+Q9Z1B7); assay: Inhibition of LPS-induced p38 MAPK phosphorylation in ICR mouse RAW264.7 cells at 10 uM preincubated for 0.5 hrs followed by LPS challenge and measured after 30 mins by immunoblotting analysis; assay type: cell-based; outline: as §1

Sequence of Transcription factor p65 (Mus musculus) (Q04207 whole entry): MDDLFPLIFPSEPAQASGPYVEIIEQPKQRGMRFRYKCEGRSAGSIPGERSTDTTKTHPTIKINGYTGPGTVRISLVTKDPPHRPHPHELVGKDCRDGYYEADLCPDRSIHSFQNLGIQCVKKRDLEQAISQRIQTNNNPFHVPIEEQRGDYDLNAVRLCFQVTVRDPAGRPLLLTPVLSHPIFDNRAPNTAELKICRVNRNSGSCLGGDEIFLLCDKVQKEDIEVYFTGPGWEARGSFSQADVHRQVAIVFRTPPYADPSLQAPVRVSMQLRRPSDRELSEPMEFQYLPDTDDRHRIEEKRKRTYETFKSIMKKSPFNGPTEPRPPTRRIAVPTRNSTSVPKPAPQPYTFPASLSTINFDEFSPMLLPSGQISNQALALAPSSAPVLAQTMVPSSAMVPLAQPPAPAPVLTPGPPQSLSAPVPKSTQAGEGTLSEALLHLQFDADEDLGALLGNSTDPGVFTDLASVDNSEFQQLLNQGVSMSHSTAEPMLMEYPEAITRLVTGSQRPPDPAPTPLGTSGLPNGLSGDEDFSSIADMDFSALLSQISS

SMILES | Activity (RAW264.7 [4]) | inhibition (RAW264.7 [6]) | inhibition (RAW264.7 [7]) | further results
COc1cc(/C=C2\CCCN(C(=O)/C=C/c3ccccc3C(F)(F)F)C2=O)cc(OC)c1OC | Non-Toxic | – | – | inhibition (RAW264.7 [1]): < 85.3%; inhibition (RAW264.7 [2]): < 85.3%; inhibition [3]: < 85.3%; inhibition (RAW264.7 [5]): < 85.3%
COc1cccc(/C=C/C(=O)N2CCC/C(=C\c3cc(OC)c(OC)c(OC)c3)C2=O)c1 | Non-Toxic | 39.6 to 99.5% | 39.6 to 99.5% | –
COc1cc(/C=C2\CCCN(C(=O)/C=C/c3ccc(F)cc3Cl)C2=O)cc(OC)c1OC | Non-Toxic | 46.8 to 68.2% | 38.5 to 53.4% | –
COc1ccc(/C=C/C(=O)N2CCC/C(=C\c3cc(OC)c(OC)c(OC)c3)C2=O)c(F)c1 | Non-Toxic | 39.6 to 99.5% | 39.6 to 99.5% | –
COc1cc(/C=C2\CCCN(C(=O)/C=C/c3cccc(Br)c3)C2=O)cc(OC)c1OC | Non-Toxic | – | – | inhibition (RAW264.7 [1]): < 85.3%; inhibition (RAW264.7 [2]): < 85.3%; inhibition [3]: < 85.3%; inhibition (RAW264.7 [5]): < 85.3%
COc1cc(/C=C/C(=O)N2CCC=CC2=O)cc(OC)c1OC [PIPLARTINE] | Non-Toxic | Active | Active | –
COc1ccc(/C=C/C(=O)N2CCC/C(=C\c3cc(OC)c(OC)c(OC)c3)C2=O)c(OC)c1 | Non-Toxic | 39.6 to 99.5% | 39.6 to 99.5% | –
COc1cc(/C=C2\CCCN(C(=O)/C=C/c3cc(F)ccc3F)C2=O)cc(OC)c1OC | Non-Toxic | 46.8 to 68.2% | 38.5 to 53.4% | –
COc1cccc(/C=C/C(=O)N2CCC/C(=C\c3cc(OC)c(OC)c(OC)c3)C2=O)c1OC | Non-Toxic | inactive | inactive | –
COc1cc(/C=C2\CCCN(C(=O)/C=C/c3ccc(Br)cc3)C2=O)cc(OC)c1OC | Non-Toxic | – | – | inhibition (RAW264.7 [1]): < 85.3%; inhibition (RAW264.7 [2]): < 85.3%; inhibition [3]: < 85.3%; inhibition (RAW264.7 [5]): < 85.3%
COc1ccccc1/C=C/C(=O)N1CCC/C(=C\c2cc(OC)c(OC)c(OC)c2)C1=O | Non-Toxic | 39.6 to 99.5% | 39.6 to 99.5% | –
COc1cc(OC)c(OC)cc1/C=C/C(=O)N1CCC/C(=C\c2cc(OC)c(OC)c(OC)c2)C1=O | Non-Toxic | 39.6 to 99.5% | 39.6 to 99.5% | –
COc1cc(/C=C2\CCCN(C(=O)/C=C/c3cc(C)ccc3C)C2=O)cc(OC)c1OC | Non-Toxic | 39.6 to 99.5% | 39.6 to 99.5% | –
COc1cc(/C=C2\CCCN(C(=O)/C=C/c3c(F)cccc3Cl)C2=O)cc(OC)c1OC | Non-Toxic | 46.8 to 68.2% | 38.5 to 53.4% | –
COc1cc(/C=C2\CCCN(C(=O)/C=C/c3cccc(F)c3)C2=O)cc(OC)c1OC | Non-Toxic | – | – | inhibition (RAW264.7 [1]): < 85.3%; inhibition (RAW264.7 [2]): < 85.3%; inhibition [3]: < 85.3%; inhibition (RAW264.7 [5]): < 85.3%
COc1cc(/C=C2\CCCN(C(=O)/C=C/c3ccc([N+](=O)[O-])cc3)C2=O)cc(OC)c1OC | Non-Toxic | 94.1% | 38.6% | –
COc1cc(/C=C2\CCCN(C(=O)/C=C/c3ccccc3O)C2=O)cc(OC)c1OC | Non-Toxic | 39.6 to 99.5% | 39.6 to 99.5% | –
COc1ccc(F)c(/C=C/C(=O)N2CCC/C(=C\c3cc(OC)c(OC)c(OC)c3)C2=O)c1 | Non-Toxic | 46.8 to 68.2% | 38.5 to 53.4% | –
COc1cc(/C=C2\CCCN(C(=O)/C=C/c3ccccc3OC(C)=O)C2=O)cc(OC)c1OC | Non-Toxic | 39.6 to 99.5% | 39.6 to 99.5% | –
COc1cc(/C=C/C(=O)CC(=O)/C=C/c2ccc(O)c(OC)c2)ccc1O [CURCUMIN] | Non-Toxic | Active | Active | inhibition [8]: Active; inhibition (RAW264.7 [9]): Active; inhibition (RAW264.7 [10]): Active; Stability [11]: Unstable; inhibition (RAW264.7 [12]): Active; inhibition (RAW264.7 [13]): Active; inhibition [14]: Active
COc1cc(/C=C2\CCCN(C(=O)/C=C/c3ccc(OC(C)=O)cc3)C2=O)cc(OC)c1OC | Non-Toxic | 39.6 to 99.5% | 39.6 to 99.5% | –
COc1cc(/C=C2\CCCN(C(=O)/C=C/c3ccccc3Cl)C2=O)cc(OC)c1OC | Non-Toxic | – | – | inhibition (RAW264.7 [1]): < 85.3%; inhibition (RAW264.7 [2]): < 85.3%; inhibition [3]: < 85.3%; inhibition (RAW264.7 [5]): < 85.3%
COc1cc(/C=C2\CCCN(C(=O)/C=C/c3c(Cl)cccc3Cl)C2=O)cc(OC)c1OC | Non-Toxic | 39.6 to 99.5% | 39.6 to 99.5% | –
COc1cc(/C=C2\CCCN(C(=O)/C=C/c3ccccc3F)C2=O)cc(OC)c1OC | Non-Toxic | – | – | inhibition (RAW264.7 [1]): < 85.3%; inhibition (RAW264.7 [2]): < 85.3%; inhibition [3]: < 85.3%; inhibition (RAW264.7 [5]): < 85.3%
COc1cc(/C=C2\CCCN(C(=O)/C=C/c3ccc(F)c(F)c3)C2=O)cc(OC)c1OC | Non-Toxic | 39.6 to 99.5% | 39.6 to 99.5% | –
COc1cc(/C=C2\CCCN(C(=O)/C=C/c3ccc(F)cc3)C2=O)cc(OC)c1OC | Non-Toxic | – | – | inhibition (RAW264.7 [1]): < 85.3%; inhibition (RAW264.7 [2]): < 85.3%; inhibition [3]: < 85.3%; inhibition (RAW264.7 [5]): < 85.3%
COc1cc(/C=C/C(=O)N2CCC/C(=C\c3cc(OC)c(OC)c(OC)c3)C2=O)cc(OC)c1OC | Non-Toxic | 39.6 to 99.5% | 39.6 to 99.5% | –
COc1ccc(/C=C/C(=O)N2CCC/C(=C\c3cc(OC)c(OC)c(OC)c3)C2=O)cc1OC(C)=O | Non-Toxic | 39.6 to 99.5% | 39.6 to 99.5% | –
COc1cc(/C=C2\CCCN(C(=O)/C=C/c3ccc(Cl)cc3Cl)C2=O)cc(OC)c1OC | Non-Toxic | 46.8 to 68.2% | 38.5 to 53.4% | –

Reference: ChEMBL document CHEMBL4387702, “Design and synthesis novel di-carbonyl analogs of curcumin (DACs) act as potent anti-inflammatory agents against LPS-induced acute lung injury (ALI)” (Eur J Med Chem, 2019)
